Test system: HEK-293T
Experiment: Multiplex assay against HEK293T
Format: toxicity, cell-based
Details: human
In short: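 Phenotypes for tubulin, mitochondrial mass and membrane permeability are expressed as per cents of healthy-nucleus cells. Cells were stained live at seeding with Hoechst33342, BioTracker Green Microtubule Cytoskeleton Dye, MitoTracker Red and Annexin V Alexa Fluor 680, then imaged after compound addition on a CQ1 microscope at 37°C and 5% CO2. Machine-learning gating in CellPathfinder separated Hoechst high-intensity objects from normal cells, divided normal cells by nuclear state (healthy, pyknosed, fragmented) and divided pyknosed cells into mitotic or apoptotic.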

[1] = 12 h, 1 µM, compound concentration 1 uM, replicate 1
[2] = 12 h, 1 µM, compound concentration 1 uM, replicate 2
[3] = 12 h, 10 µM, compound concentration 10 uM, replicate 1
[4] = 12 h, 10 µM, compound concentration 10 uM, replicate 2
[5] = 24 h, 1 µM, compound concentration 1 uM, replicate 1
[6] = 24 h, 1 µM, compound concentration 1 uM, replicate 2
[7] = 24 h, 10 µM, compound concentration 10 uM, replicate 1
[8] = 24 h, 10 µM, compound concentration 10 uM, replicate 2
[9] = 48 h, 1 µM, compound concentration 1 uM, replicate 1
[10] = 48 h, 1 µM, compound concentration 1 uM, replicate 2
[11] = 48 h, 10 µM, compound concentration 10 uM, replicate 1
[12] = 48 h, 10 µM, compound concentration 10 uM, replicate 2

For O=c1ccc2ccc(OCCCCN3CCN(c4cccc5sccc45)CC3)cc2[nH]1 [BREXPIPRAZOLE], the “Population Apoptotic (%)” value [1] was 44%, the “Population Fragmented Nuclei (%)” value [1] was 6% and the “Population Healthy Nuclei (%)” value [1] was 77%. The “Population Hoechst High Intensity Objects (%)” value [1] was 6%, the “Population Membrane Permeable-Phenotype (%)” value [1] was 0% and the “Population Mitochondria Different-Phenotype (%)” value [1] was 67%. The “Population Mitotic Cells (%)” value [1] was 55%, the “Population Normal (%)” value [1] was 93% and the “Population Pyknosed Nuclei (%)” value [1] was 15%. The “Population Tubulin-Different-Phenotype (%)” value [1] was 51%, the “Total Cell Count” value [1] was 392 and the “Population Apoptotic (%)” value [2] was 42%. For the same compound, the “Population Fragmented Nuclei (%)” value [2] was 5%, the “Population Healthy Nuclei (%)” value [2] was 80% and the “Population Mitochondria Different-Phenotype (%)” value [2] was 69%. The “Population Mitotic Cells (%)” value [2] was 57%, the “Population Pyknosed Nuclei (%)” value [2] was 14% and the “Population Tubulin-Different-Phenotype (%)” value [2] was 47%. For the same compound, the “Total Cell Count” value [2] was 354, the “Population Apoptotic (%)” value [3] was 82% and the “Population Fragmented Nuclei (%)” value [3] was 17%. For the same compound, the “Population Healthy Nuclei (%)” value [3] was 43%, the “Population Hoechst High Intensity Objects (%)” value [3] was 66% and the “Population Membrane Permeable-Phenotype (%)” value [3] was 0%. For the same compound, the “Population Mitochondria Different-Phenotype (%)” value [3] was 97%, the “Population Mitotic Cells (%)” value [3] was 17% and the “Population Normal (%)” value [3] was 33%. For the same compound, the “Population Pyknosed Nuclei (%)” value [3] was 38%, the “Population Tubulin-Different-Phenotype (%)” value [3] was 81% and the “Total Cell Count” value [3] was 299. The “Population Apoptotic (%)” value [4] was 85%, the “Population Fragmented Nuclei (%)” value [4] was 10% and the “Population Healthy Nuclei (%)” value [4] was 66%. For the same compound, the “Population Hoechst High Intensity Objects (%)” value [4] was 41%, the “Population Mitochondria Different-Phenotype (%)” value [4] was 100% and the “Population Mitotic Cells (%)” value [4] was 14%. For the same compound, the “Population Normal (%)” value [4] was 59%, the “Population Pyknosed Nuclei (%)” value [4] was 23% and the “Population Tubulin-Different-Phenotype (%)” value [4] was 62%. For the same compound, the “Total Cell Count” value [4] was 200, the “Population Apoptotic (%)” value [5] was 41% and the “Population Fragmented Nuclei (%)” value [5] was 10%. For the same compound, the “Population Healthy Nuclei (%)” value [5] was 73%, the “Population Hoechst High Intensity Objects (%)” value [5] was 8% and the “Population Membrane Permeable-Phenotype (%)” value [5] was 0%. For the same compound, the “Population Mitochondria Different-Phenotype (%)” value [5] was 51%, the “Population Mitotic Cells (%)” value [5] was 58% and the “Population Normal (%)” value [5] was 91%. The “Population Pyknosed Nuclei (%)” value [5] was 16%, the “Population Tubulin-Different-Phenotype (%)” value [5] was 36% and the “Total Cell Count” value [5] was 501. The “Population Apoptotic (%)” value [6] was 42%, the “Population Fragmented Nuclei (%)” value [6] was 4% and the “Population Healthy Nuclei (%)” value [6] was 87%. The “Population Hoechst High Intensity Objects (%)” value [6] was 2%, the “Population Mitochondria Different-Phenotype (%)” value [6] was 52% and the “Population Mitotic Cells (%)” value [6] was 57%. The “Population Normal (%)” value [6] was 97%, the “Population Pyknosed Nuclei (%)” value [6] was 7% and the “Population Tubulin-Different-Phenotype (%)” value [6] was 35%. For the same compound, the “Total Cell Count” value [6] was 449, the “Population Apoptotic (%)” value [7] was 91% and the “Population Fragmented Nuclei (%)” value [7] was 12%. The “Population Healthy Nuclei (%)” value [7] was 37%, the “Population Hoechst High Intensity Objects (%)” value [7] was 68% and the “Population Membrane Permeable-Phenotype (%)” value [7] was 0%. The “Population Mitochondria Different-Phenotype (%)” value [7] was 100%, the “Population Mitotic Cells (%)” value [7] was 8% and the “Population Normal (%)” value [7] was 31%. The “Population Pyknosed Nuclei (%)” value [7] was 50%, the “Population Tubulin-Different-Phenotype (%)” value [7] was 66% and the “Total Cell Count” value [7] was 284. For the same compound, the “Population Apoptotic (%)” value [8] was 89%, the “Population Fragmented Nuclei (%)” value [8] was 10% and the “Population Healthy Nuclei (%)” value [8] was 59%. For the same compound, the “Population Hoechst High Intensity Objects (%)” value [8] was 46%, the “Population Mitochondria Different-Phenotype (%)” value [8] was 98% and the “Population Mitotic Cells (%)” value [8] was 10%. The “Population Normal (%)” value [8] was 53%, the “Population Pyknosed Nuclei (%)” value [8] was 30% and the “Population Tubulin-Different-Phenotype (%)” value [8] was 57%. The “Total Cell Count” value [8] was 180, the “Population Apoptotic (%)” value [9] was 49% and the “Population Fragmented Nuclei (%)” value [9] was 9%. For the same compound, the “Population Healthy Nuclei (%)” value [9] was 80%, the “Population Hoechst High Intensity Objects (%)” value [9] was 5% and the “Population Membrane Permeable-Phenotype (%)” value [9] was 0%. For the same compound, the “Population Mitochondria Different-Phenotype (%)” value [9] was 47%, the “Population Mitotic Cells (%)” value [9] was 50% and the “Population Normal (%)” value [9] was 94%. The “Population Pyknosed Nuclei (%)” value [9] was 10%, the “Population Tubulin-Different-Phenotype (%)” value [9] was 28% and the “Total Cell Count” value [9] was 679. For the same compound, the “Population Apoptotic (%)” value [10] was 48%, the “Population Fragmented Nuclei (%)” value [10] was 12% and the “Population Healthy Nuclei (%)” value [10] was 79%. For the same compound, the “Population Hoechst High Intensity Objects (%)” value [10] was 3%, the “Population Membrane Permeable-Phenotype (%)” value [10] was 1% and the “Population Mitochondria Different-Phenotype (%)” value [10] was 36%. For the same compound, the “Population Mitotic Cells (%)” value [10] was 51%, the “Population Normal (%)” value [10] was 96% and the “Population Pyknosed Nuclei (%)” value [10] was 7%. The “Population Tubulin-Different-Phenotype (%)” value [10] was 26%, the “Total Cell Count” value [10] was 644 and the “Population Apoptotic (%)” value [11] was 93%. The “Population Fragmented Nuclei (%)” value [11] was 19%, the “Population Healthy Nuclei (%)” value [11] was 30% and the “Population Hoechst High Intensity Objects (%)” value [11] was 67%. For the same compound, the “Population Membrane Permeable-Phenotype (%)” value [11] was 0%, the “Population Mitochondria Different-Phenotype (%)” value [11] was 96% and the “Population Mitotic Cells (%)” value [11] was 6%. The “Population Normal (%)” value [11] was 32%, the “Population Pyknosed Nuclei (%)” value [11] was 50% and the “Population Tubulin-Different-Phenotype (%)” value [11] was 51%. The “Total Cell Count” value [11] was 269, the “Population Apoptotic (%)” value [12] was 89% and the “Population Fragmented Nuclei (%)” value [12] was 14%. The “Population Healthy Nuclei (%)” value [12] was 50%, the “Population Hoechst High Intensity Objects (%)” value [12] was 52% and the “Population Mitochondria Different-Phenotype (%)” value [12] was 97%. The “Population Mitotic Cells (%)” value [12] was 10%, the “Population Normal (%)” value [12] was 47% and the “Population Pyknosed Nuclei (%)” value [12] was 34%. For the same compound, the “Population Tubulin-Different-Phenotype (%)” value [12] was 82% and the “Total Cell Count” value [12] was 170.

— ChEMBL document CHEMBL5058577, “EUbOPEN Chemogenomics Library 2 (Multiplex)” (2022)
